# Compound activity from PubChem.
# Tcruzi prolif: T. cruzi intracellular proliferation inhibitors, primary screen, cell-based, beta-gal Tulahuen parasites, NIH3T3 host, luminescence | hit rate 5.9% among 77,000 | T. cruzi beta-gal in NIH3T3, GalScreen luminescence, 90 h | inhibition, % at 8.34 µM;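 active = mean inhibition above about 93%, with at least 55% of replicates each passing it, limit read from the data, passing the limit was not always enough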
# IDH1 R132H inh: inhibitors of IDH1 R132H reductase, primary screen, biochemical, plate reader, single point | diaphorase/resazurin fluorescence, 60 min | inhibition, % at 10 µM | Isocitrate dehydrogenase [NADP] cytoplasmic (Homo sapiens), O75874 | hit rate 0.18% among 70,000 | AID 624101, 2012; in the data active = inhibition above about 34%;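 also: 0% = DMSO and 100% = no enzyme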
# KDM4C inh: inhibitors of GASC-1 (KDM4C) histone demethylase, primary screen, biochemical, single concentration HTS | Lysine-specific demethylase 4C (Homo sapiens), Q9H3R0 | AID 720574, 2013 | inhibition, % at 12.5 µM | hit rate 0.15% among 96,000 | GST-KDM4C 2-372, H3K9me3 peptide, LANCE TR-FRET;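 active = mean replicate inhibition above about 25%, with at least 55% of replicates also reaching it, limit read from the data, passing the limit was not always enough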
# Target sequence (Q9H3R0 2-372 limits assumed): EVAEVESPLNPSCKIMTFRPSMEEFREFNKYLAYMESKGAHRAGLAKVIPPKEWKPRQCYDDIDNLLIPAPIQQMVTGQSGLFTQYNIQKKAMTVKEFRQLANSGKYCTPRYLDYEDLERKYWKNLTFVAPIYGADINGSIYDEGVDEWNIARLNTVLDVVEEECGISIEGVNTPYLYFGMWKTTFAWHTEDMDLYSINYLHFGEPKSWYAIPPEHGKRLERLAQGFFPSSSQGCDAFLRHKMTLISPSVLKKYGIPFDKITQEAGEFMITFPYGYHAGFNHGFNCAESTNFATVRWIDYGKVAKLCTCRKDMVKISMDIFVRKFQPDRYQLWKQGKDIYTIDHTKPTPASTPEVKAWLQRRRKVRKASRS
#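 Test system – GST-tagged GASC-1 (JMJD2C) catalytic fragment, aa 2-372 · Medium – HEPES buffer, pH 7.5, plus ascorbate · Reagent – H3K9me3 peptide with Fe(II)/2OG · Compound – one test concentration per compound · Timing – 30 min reaction, 60 min detection, RT · Technique – TR-FRET with Eu antibody and ULight streptavidin, EDTA stop · Read-out basis – inhibition from TR-FRET ratio decrease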
# Pf Dd2 growth: P. falciparum Dd2 growth inhibitors, primary screen, SYBR Green fluorescence, single dose replicates | hit rate 2.3% among 94,000 | 72 h; stronger effect = lower value | activity change, % at 10 µM | AID 1159554, 2015; in the data active = activity change below about -80%
# The depositor's hits bear a star; ? = inconclusive; . = no result shown. Compounds with a hit are over-represented: about 5.9% of the library has one in this group of screens.
SMILES,Tcruzi prolif,IDH1 R132H inh,KDM4C inh,Pf Dd2 growth
c1cc(-c2nc(-c3ccc4c(c3)OCCCO4)cs2)ccc1-c1csnn1,.,1,.,.
C[C@@H]1CCCCO[C@H](CN(C)Cc2ccc(C(F)(F)F)cc2)[C@H](C)CN([C@@H](C)CO)C(=O)c2cc(NC(=O)c3ccncc3)ccc2O1,90,.,0,-21
Cc1noc(C)c1S(=O)(=O)N(C)C[C@@H]1OCCCC[C@@H](C)Oc2ccc(NC(=O)Nc3ccc(F)cc3)cc2C(=O)N([C@H](C)CO)C[C@H]1C,75,1,0,-47
COc1ccc2c3c([nH]c2c1)[C@@H](CO)N(Cc1cccc(F)c1)CC31CCN(C(C)=O)CC1,.,.,-2,-93*
C[C@@H]1CN([C@@H](C)CO)C(=O)c2cc(NS(=O)(=O)c3ccccc3)ccc2O[C@H]1CN(C)Cc1ccc(C(=O)Nc2ccccc2N)cc1,.,0,0,-83*
Cc1ccc(S(=O)(=O)N(C)C[C@@H]2OCCCC[C@@H](C)Oc3ccc(NS(=O)(=O)c4cccs4)cc3C(=O)N([C@H](C)CO)C[C@H]2C)cc1,59,0,1,-58
C[C@H]1CN([C@@H](C)CO)S(=O)(=O)c2ccc(C#Cc3ccc(F)cc3)cc2O[C@@H]1CN(C)C(=O)NC1CCCCC1,80,-2,2,-27
O=C(c1cccc(F)c1)N1CCCCN2[C@H](C1)[C@@H](c1ccc(-c3cncnc3)cc1)[C@@H]2CO,22,.,4,20
COc1ccc(S(=O)(=O)N(C)C[C@H]2OCCCC[C@H](C)Oc3ccc(NC(=O)NC4CCCCC4)cc3C(=O)N([C@H](C)CO)C[C@H]2C)cc1,95,0,-2,-86*
CCc1ccccc1N(CC(=O)N1CCC(Cc2ccccc2)CC1)S(C)(=O)=O,.,-1,.,.
CCC(=O)Nc1ccc(Cl)c(NC(=O)COc2cccc3ccccc23)c1,.,0,.,.
COc1cccc(NC(=O)N(C)C[C@H]2Oc3cc(C#Cc4ccccc4)ccc3S(=O)(=O)N([C@@H](C)CO)C[C@@H]2C)c1,121*,.,-1,-82*
CCNC(=O)[C@H]1[C@H](CO)[C@H]2Cn3c(ccc(C4=CCCCC4)c3=O)[C@H]2N1C(=O)c1cnccn1,66,.,0,-13
C[C@H](CO)N1C[C@H](C)[C@H](CN(C)Cc2ccc(Oc3ccccc3)cc2)Oc2ccc(NC(=O)Nc3ccc(C(F)(F)F)cc3)cc2C1=O,69,.,-1,-88*
COc1ccc(NC(=O)C(=O)NCCCO)c(OC)c1,.,0,.,.
CCc1cccc(C)c1NC(=O)CNS(=O)(=O)c1ccc(Cl)cc1,.,0,.,.
C[C@@H]1CN([C@@H](C)CO)C(=O)c2cc(NC(=O)C3CCCCC3)ccc2O[C@@H](C)CCCCO[C@@H]1CN(C)C(=O)Nc1ccc(C(F)(F)F)cc1,92,2,1,?
CN(C)C(=O)c1cccc(-c2ccc([C@@H]3[C@@H](CO)N4CCCCN(CCC(F)(F)F)C[C@@H]34)cc2)c1,58,.,2,-7
O=C(c1ccc(F)cc1)N1CC(=O)N2[C@H](CO)[C@H](c3ccc(-c4cccnc4)cc3)[C@H]2C1,.,.,-1,-87*
COc1ccc2c3c([nH]c2c1)[C@H](CO)N(Cc1ccc(Cl)cc1)CC31CCN(Cc2nccs2)CC1,.,.,-1,-93*
CC(=O)Nc1ccccc1NC(=O)CCN1C(=O)c2ccccc2C1=O,.,0,.,.
C[C@H](CO)N1C[C@H](C)[C@H](CN(C)S(C)(=O)=O)Oc2cc(C3=CCCCC3)ccc2S1(=O)=O,88,.,-1,29
O=C(CCSc1nc2ccccc2s1)Nc1ccccc1Cl,.,0,.,.
O=C(Nc1ccc(C(F)(F)F)cc1)Nc1ccc2c(c1)[C@H]1C[C@@H](CC(=O)N3CCc4ccccc4C3)O[C@@H](CO)[C@H]1O2,93,0,-1,-67
COc1ccc2c3c([nH]c2c1)[C@H](CO)N(Cc1ccccc1)CC31CCN(CC2CC2)CC1,.,.,1,-93*
SMILES,Tcruzi prolif,IDH1 R132H inh,KDM4C inh,Pf Dd2 growth
COc1ccc(NC(=O)N(C)C[C@H]2OCCCC[C@@H](C)Oc3ccc(NC(=O)Nc4ccc(C(F)(F)F)cc4)cc3C(=O)N([C@@H](C)CO)C[C@@H]2C)cc1,83,.,5,-84*
COC(=O)c1ccccc1NC(=O)CN(C)S(=O)(=O)c1ccc(F)cc1,.,-1,.,.
Cc1cc(OCC(=O)Nc2ccc(O)c(-c3nc4ccccc4o3)c2)ccc1Cl,.,0,.,.
C[C@H]1CN([C@@H](C)CO)C(=O)c2cccc(NS(=O)(=O)c3cn(C)cn3)c2O[C@H]1CN(C)C(=O)Nc1ccc(C(F)(F)F)cc1,-90,-6,5,-85*
CCCNC(=O)N1CCC2(CC1)CN(Cc1ccc(F)cc1)[C@@H](CO)c1[nH]c3cc(OC)ccc3c12,.,.,-2,-88*
CCCC(=O)N1CC2(C1)CN(S(=O)(=O)c1ccc(C)cc1)[C@@H](CO)c1[nH]c3cc(OC)ccc3c12,.,.,0,-87*
Cc1ccccc1-c1nnc(SCC(=O)Nc2cc(C(F)(F)F)ccc2N2CCOCC2)o1,.,0,.,.
O=C(CSc1nc2cc3ccccc3cc2[nH]1)Nc1ccccc1Cl,.,0,.,.
Cc1cccc(CN2CCC(CNC(=O)c3cc4cc5ccc(C)cc5nc4o3)CC2)c1,.,0,.,.
CCCC(=O)N1CC2(CCN(C(=O)Nc3cccc(F)c3)CC2)c2c(n(C)c3cc(OC)ccc23)[C@H]1CO,.,.,-1,-86*
COc1ccc(S(=O)(=O)N(C)C[C@@H]2Oc3ncc(-c4cc5ccccc5o4)cc3C(=O)N([C@H](C)CO)C[C@@H]2C)cc1,81,-1,.,-86*
COc1ccc(S(=O)(=O)N(C)C[C@H]2OCCCC[C@H](C)Oc3ccc(NC(=O)c4ccccc4)cc3C(=O)N([C@H](C)CO)C[C@H]2C)cc1,57,.,0,-87*
Cc1ccc(S(=O)(=O)N(C)C[C@@H]2Oc3cc(C4=CCCC4)ccc3S(=O)(=O)N([C@@H](C)CO)C[C@H]2C)cc1,.,0,0,-61
COc1ccc(NC(=O)Nc2ccc3c(c2)C(=O)N([C@@H](C)CO)C[C@@H](C)[C@@H](CN(C)Cc2ccc(C(F)(F)F)cc2)OCCCC[C@@H](C)O3)cc1,78,0,0,-83*
COc1ccc(CN(C)C[C@@H]2OCCCC[C@H](C)Oc3ccc(NC(=O)c4ccccc4)cc3C(=O)N([C@H](C)CO)C[C@@H]2C)cc1,61,.,-3,-36
C[C@H](CO)N1C[C@H](C)[C@H](CN(C)Cc2ccc(C(F)(F)F)cc2)OCc2ccccc2-c2c(n(C)c3ccccc23)C1=O,.,.,-2,-83*
C[C@@H]1CN([C@@H](C)CO)S(=O)(=O)c2ccc(C#Cc3ccc(F)cc3)cc2O[C@@H]1CN(C)C(=O)NC1CCCCC1,82,.,3,28
CCC(=O)N[C@@H]1CC[C@H](CCn2cc(-c3cccc(OC)c3)nn2)O[C@@H]1CO,-41,0,29*,-20
C[C@@H]1CCCCO[C@@H](CN(C)CC2CCCCC2)[C@H](C)CN([C@H](C)CO)C(=O)c2cc(NC(=O)Nc3ccccc3)ccc2O1,94,0,-1,-84*
